ChEMBL document CHEMBL1140177 (J Med Chem, 2008)
Converted amounts (≈) assume the structure as drawn.

Tests used:
[1] = test system: Human immunodeficiency virus 1; experiment: Antiviral activity against wild type HIV1 infected in human MT4 cells after 72 hrs in presence of 10% fetal bovine serum; assay type: functional; details: Human immunodeficiency virus 1, MT4, 72 h; read-out: CIC95
Summary of the method: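 MT-4 human T-lymphoid cells in RPMI 1640 with 10% FBS. CIC95 is the concentration that inhibits viral spread by >95%. Values are either geometric means of two determinations or given with standard deviations for n > 3 or n > 50.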

[2] = test system: Human immunodeficiency virus 1; experiment: Antiviral activity against HIV1 with reverse transcriptase K103N mutant infected in human MT4 cells after 72 hrs in presence of 10% fetal bovine serum; assay type: functional; details: Human immunodeficiency virus 1, MT4, 72 h; read-out: CIC95
Summary of the method: (§1)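 Mutant HIV-1 spread was assayed in MT-4 human T-lymphoid cells kept in RPMI 1640 with 10% FBS. CIC95 is the concentration that inhibits viral spread by >95%. Values are geometric means of two determinations, or mean with standard deviation where n > 3. Cytotoxicity was checked up to an assay limit of 8.3 µM.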

[3] = test system: Human immunodeficiency virus 1; experiment: Antiviral activity against HIV1 with reverse transcriptase Y181C mutant infected in human MT4 cells after 72 hrs in presence of 10% fetal bovine serum; assay type: functional; details: Human immunodeficiency virus 1, MT4, 72 h; read-out: CIC95; summary of the method: as §1
[4] = test system: Human immunodeficiency virus 1; experiment: Antiviral activity against wild type HIV1 infected in human MT4 cells after 72 hrs in presence of 50% normal human serum; assay type: functional; details: Human immunodeficiency virus 1, MT4, 72 h; read-out: CIC95
Summary of the method: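 MT-4 human T-lymphoid cells in RPMI 1640 with 50% NHS. CIC95 is the concentration that inhibits viral spread by >95%. Values are either geometric means of two determinations or given with standard deviations for n > 3 or n > 50.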

[5] = AUC in Sprague-Dawley rat at 10 mg/kg, po; assay type: ADME, organism-based; parameters: dose 10 mg/kg, route oral; details: plasma
[6] = Oral bioavailability in Sprague-Dawley rat at 10 mg/kg; assay type: ADME, organism-based; details: in vivo
[7] = AUC in rhesus monkey at 10 mg/kg, po; assay type: ADME, organism-based, Macaca mulatta; parameters: dose 10 mg/kg, route oral; details: plasma
[8] = Oral bioavailability in rhesus monkey at 10 mg/kg; assay type: ADME, organism-based, Macaca mulatta; details: in vivo
Rattus norvegicus = experiment: Half life in Sprague-Dawley rat at 10 mg/kg, po and 3 mg/kg, iv; assay type: ADME, organism-based; details: in vivo
Summary of the method: (§2)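 Three Sprague-Dawley rats, averaged. Oral dose 10 mpk in 0.5% methocel; intravenous dose 3 mpk in DMSO. Individual values within 25% of mean.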

[9] = Clearance in Sprague-Dawley rat at 10 mg/kg, po and 3 mg/kg, iv; assay type: ADME, organism-based; details: in vivo; summary of the method: as §2
[10] = Volume of distribution in Sprague-Dawley rat at 10 mg/kg, po and 3 mg/kg, iv; assay type: ADME, organism-based; details: in vivo; summary of the method: as §2
Canis familiaris [11] = experiment: Half life in Beagle dog at 10 mg/kg, po and 2 mg/kg, iv; assay type: ADME, organism-based, Canis lupus familiaris; details: in vivo
Summary of the method: (§3)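 Three beagle dogs, averaged. Oral dose 10 mpk in 0.5% methocel; intravenous dose 2 mpk in DMSO. Individual values within 25% of mean.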

[12] = Clearance in Beagle dog at 10 mg/kg, po and 2 mg/kg, iv; assay type: ADME, organism-based, Canis lupus familiaris; details: in vivo; summary of the method: as §3
[13] = AUC in Beagle dog at 10 mg/kg, po; assay type: ADME, organism-based, Canis lupus familiaris; parameters: dose 10 mg/kg, route oral; details: plasma; summary of the method: as §3
[14] = Volume of distribution in Beagle dog at 10 mg/kg, po and 2 mg/kg, iv; assay type: ADME, organism-based, Canis lupus familiaris; details: in vivo; summary of the method: as §3
[15] = Oral bioavailability in Beagle dog at 10 mg/kg; assay type: ADME, organism-based, Canis lupus familiaris; details: in vivo; summary of the method: as §3
[16] = Clearance in rhesus monkey at 10 mg/kg, po and 2 mg/kg, iv; assay type: ADME, organism-based, Macaca mulatta; details: in vivo
[17] = Volume of distribution in rhesus monkey at 10 mg/kg, po and 2 mg/kg, iv; assay type: ADME, organism-based, Macaca mulatta; details: in vivo
[18] = Solubility at pH 2; assay type: physicochemical; details: buffer
[19] = test system: Human immunodeficiency virus 1; experiment: Antiviral activity against wild type HIV1 in presence of 40% normal human serum; assay type: functional, organism-based
Summary of the method: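 Monogram Bioscience PhenoScreen cell-culture assay run with 40% NHS. […] Value is the geometric mean of n = 2.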

[20] = test system: Human immunodeficiency virus 1; experiment: Antiviral activity against HIV1 with reverse transcriptase G190A mutant in presence of 40% normal human serum; assay type: functional, organism-based
[21] = test system: Human immunodeficiency virus 1; experiment: Antiviral activity against HIV1 with reverse transcriptase G190S mutant in presence of 40% normal human serum; assay type: functional, organism-based
[22] = test system: Human immunodeficiency virus 1; experiment: Antiviral activity against HIV1 with reverse transcriptase L100I mutant in presence of 40% normal human serum; assay type: functional, organism-based
[23] = test system: Human immunodeficiency virus 1; experiment: Antiviral activity against HIV1 with reverse transcriptase K103N mutant in presence of 40% normal human serum; assay type: functional, organism-based
[24] = test system: Human immunodeficiency virus 1; experiment: Antiviral activity against HIV1 with reverse transcriptase Y181C mutant in presence of 40% normal human serum; assay type: functional, organism-based
[25] = test system: Human immunodeficiency virus 1; experiment: Antiviral activity against HIV1 with reverse transcriptase Y188L mutant in presence of 40% normal human serum; assay type: functional, organism-based
[26] = test system: Human immunodeficiency virus 1; experiment: Antiviral activity against HIV1 with reverse transcriptase V106A mutant in presence of 40% normal human serum; assay type: functional, organism-based
[27] = test system: Human immunodeficiency virus 1; experiment: Antiviral activity against HIV1 with reverse transcriptase V179E mutant in presence of 40% normal human serum; assay type: functional, organism-based
[28] = test system: Human immunodeficiency virus 1; experiment: Antiviral activity against HIV1 with reverse transcriptase P236L mutant in presence of 40% normal human serum; assay type: functional, organism-based
[29] = test system: Human immunodeficiency virus 1; experiment: Antiviral activity against HIV1 with reverse transcriptase F227L mutant in presence of 40% normal human serum; assay type: functional, organism-based
[30] = test system: Human immunodeficiency virus 1; experiment: Antiviral activity against HIV1 with reverse transcriptase K101E/G190A mutant in presence of 40% normal human serum; assay type: functional, organism-based
[31] = test system: Human immunodeficiency virus 1; experiment: Antiviral activity against HIV1 with reverse transcriptase K103N/G190A mutant in presence of 40% normal human serum; assay type: functional, organism-based
[32] = test system: Human immunodeficiency virus 1; experiment: Antiviral activity against HIV1 with reverse transcriptase K103N/P225H mutant in presence of 40% normal human serum; assay type: functional, organism-based
[33] = test system: Human immunodeficiency virus 1; experiment: Antiviral activity against HIV1 with reverse transcriptase K103N/V179E mutant in presence of 40% normal human serum; assay type: functional, organism-based
[34] = test system: Human immunodeficiency virus 1; experiment: Antiviral activity against HIV1 with reverse transcriptase K103N/Y181C mutant in presence of 40% normal human serum; assay type: functional, organism-based
[35] = test system: Human immunodeficiency virus 1; experiment: Antiviral activity against HIV1 with reverse transcriptase Y181C/G190A mutant in presence of 40% normal human serum; assay type: functional, organism-based
[36] = test system: Human immunodeficiency virus 1; experiment: Antiviral activity against HIV1 with reverse transcriptase K103N/Y181C/G190A mutant in presence of 40% normal human serum; assay type: functional, organism-based
Canis familiaris [37] = species on record: Canis familiaris; experiment: Toxicity in cardiovascular dog model assessed as effect on QTc intervals; assay type: organism-based, Canis lupus familiaris, Heart; details: in vivo
Summary of the method: (§4)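 Conscious dog cardiovascular model, with QTc, heart rate and blood pressure monitored at plasma levels up to 55 µM.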

Canis familiaris [38] = species on record: Canis familiaris; experiment: Toxicity in cardiovascular dog model assessed as effect on heart rate; assay type: organism-based, Canis lupus familiaris; details: in vivo; summary of the method: as §4
Canis familiaris [39] = species on record: Canis familiaris; experiment: Toxicity in cardiovascular dog model assessed as effect on blood pressure; assay type: organism-based, Canis lupus familiaris; details: in vivo; summary of the method: as §4
[40] = target: Human immunodeficiency virus type 1 reverse transcriptase (Human immunodeficiency virus 1, UniProt Q72547); experiment: Inhibition of wild type HIV1 RT polymerase by SPA
[41] = target: Human immunodeficiency virus type 1 reverse transcriptase (Human immunodeficiency virus 1, UniProt Q72547, K103N); experiment: Inhibition of HIV1 RT polymerase K103N mutant by SPA
[42] = target: Human immunodeficiency virus type 1 reverse transcriptase (Human immunodeficiency virus 1, UniProt Q72547, Y181C); experiment: Inhibition of HIV1 RT polymerase Y181C mutant by SPA

SMILES: N#Cc1cc(Cl)cc(Oc2cc(OCc3n[nH]c4ccccc34)ccc2Cl)c1
- IC95 [1]: 0.0226 µM
- IC95 [2]: 0.033 µM
- IC95 [3]: 0.102 µM
- IC95 [4]: 0.114 µM

SMILES: N#Cc1cc(Cl)cc(Oc2cc(OCc3n[nH]c4nc(N)ccc34)ccc2Cl)c1
- IC95 [1]: 0.0084 µM
- IC95 [2]: 0.0114 µM
- IC95 [3]: 0.019 µM
- IC95 [4]: 0.034 µM
- AUC [5]: 22.7 µM·h
- bioavailability [6]: 52%
- AUC [7]: 0.3 µM·h
- bioavailability [8]: 1%
- t1/2 (Rattus norvegicus): 3.5 h
- clearance [9]: 9 mL/min/kg
- Vd [10]: 2 L/kg
- t1/2 (Canis familiaris [11]): 3.9 h
- clearance [12]: 5.8 mL/min/kg
- AUC [13]: 31.3 µM·h
- Vd [14]: 1.7 L/kg
- bioavailability [15]: 47%
- clearance [16]: 15.8 mL/min/kg
- Vd [17]: 1.9 L/kg
- solubility [18]: 10 µg/mL (≈ 23.5 µM)
- IC50 [19]: 1.35 nM
- IC50 [20]: 1.5 nM
- IC50 [21]: 7.6 nM
- IC50 [22]: 1.8 nM
- IC50 [23]: 4.4 nM
- IC50 [24]: 5.6 nM
- IC50 [25]: > 1000 nM
- IC50 [26]: 147 nM
- IC50 [27]: 5 nM
- IC50 [28]: 4.2 nM
- IC50 [29]: 0.7 nM
- IC50 [30]: 10.1 nM
- IC50 [31]: 9.6 nM
- IC50 [32]: 1.2 nM
- IC50 [33]: 9.6 nM
- IC50 [34]: 84 nM
- IC50 [35]: 14.8 nM
- IC50 [36]: 98.3 nM
- Activity (Canis familiaris [37]): Non-toxic
- Activity (Canis familiaris [38]): Non-toxic
- Activity (Canis familiaris [39]): Non-toxic

SMILES: N#Cc1cc(Cl)cc(Oc2cc(OCc3n[nH]c4ccncc34)ccc2Cl)c1
- IC50 [40]: 1.2 nM
- IC50 [41]: 3.8 nM
- IC50 [42]: 6.2 nM
- IC95 [1]: 0.169 µM
- IC95 [2]: 0.922 µM
- IC95 [3]: 0.278 µM
- IC95 [4]: 0.307 µM
